Sampled rows, rich in hits. Any-hit rate of the full collection: about 9.6%.
HCT116 bCat-KO: primary screen for growth suppressors in beta-catenin knockout HCT116 cells (colon tumor, human); HCT116 beta-catenin knockout viability, CellTiter-Glo, 60 h; stronger effect = lower value; viability, % at 10 µM; hit rate 1.5% among 140,000; AID 818, 2007;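 active means viability at or under a set limit, the compound median less 4 SD, cut at about 6% in these data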;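 further: 0% = Hyamine 1622 control at 20 µM and 100% = untreated cell control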
PMI act satM6P: human PMI activators, high substrate, primary screen, biochemical, fluorescence intensity, near-saturating mannose 6-phosphate. Mannose-6-phosphate isomerase (Homo sapiens), P34949. coupled PMI enzyme assay, resazurin fluorescence, 20 min; stronger effect = higher value; 1 = untreated enzyme, 0 = substrate-free blank. activation factor at 20 µM. hit rate 0.34% among 190,000. AID 1216, 2008;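 active means activation factor of 2 or more at 20 µM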
Target sequence (P34949 whole entry, looked up): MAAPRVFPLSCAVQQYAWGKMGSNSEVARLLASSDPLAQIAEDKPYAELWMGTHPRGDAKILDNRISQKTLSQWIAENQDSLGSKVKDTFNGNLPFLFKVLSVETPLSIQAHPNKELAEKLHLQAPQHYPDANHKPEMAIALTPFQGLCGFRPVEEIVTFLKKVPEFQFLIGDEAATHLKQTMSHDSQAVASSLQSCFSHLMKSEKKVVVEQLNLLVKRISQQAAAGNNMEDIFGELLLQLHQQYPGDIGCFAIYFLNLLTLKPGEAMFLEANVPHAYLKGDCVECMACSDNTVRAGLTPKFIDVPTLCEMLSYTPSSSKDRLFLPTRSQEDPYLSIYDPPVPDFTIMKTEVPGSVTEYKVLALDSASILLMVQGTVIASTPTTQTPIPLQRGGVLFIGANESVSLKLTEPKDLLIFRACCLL
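Material: human phosphomannose isomerase with PGI, G6PDH, diaphorase coupling enzymes. Quantity: 15 ng/mL PMI. Medium: HEPES pH 7.4 buffer with MgCl2 and Tween-20. Reagent: Near-saturating mannose-6-phosphate, 1.0 mM. Compound: 20 µM single dose. Times: enzyme reaction with compound 20 min at room temperature. Detection: resorufin fluorescence at Ex 544/Em 590 nm.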
L major viab: Leishmania major promastigote growth inhibition, primary screen. Leishmania major promastigotes, resazurin fluorescence viability. inhibition, % at 10 µM. hit rate 9% among 200,000; in the data active means inhibition above about 50%;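 further: promastigotes grown with compound for 44 hours at 28 °C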
PTEN del growth: growth suppression of PTEN-null HCT116, primary screen, cell-based, CellTiter-Glo; HCT116 PTEN-null viability, 60 h; stronger effect = lower value; viability, % at 10 µM; hit rate 1.2% among 140,000; AID 827, 2007;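 active means viability at or below a set limit, 4 SD under the median of all tested compounds, cut at about 3.7% in these data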;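 further: PTEN knockout HCT116 line with beta catenin targeted HCT116 as companion control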
PMI act: activators of human PMI, primary screen, biochemical, fluorescence intensity, near-Km mannose 6-phosphate; Mannose-6-phosphate isomerase (Homo sapiens), P34949; AID 1214, 2008; hit rate 0.005% among 190,000; purified human PMI, coupled resazurin fluorescence, 20 min; stronger effect = higher value; 1 = vehicle control, 0 substrate-free wells; activation factor at 20 µM;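 active means activation factor of 2 or more at 20 µM, relative to plate controls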
An asterisk follows results filed as active; . = not tested or not shown.

SMILES | HCT116 bCat-KO | PMI act satM6P | L major viab | PTEN del growth | PMI act
COc1cc2cc(C(c3nnnn3C(C)(C)C)N3CCC(C)CC3)c(=O)[nH]c2cc1OC (stereo not drawn) | 105 | 1 | 2 | 107 | 0.9
CCCOc1ccc(N2C(=O)CC(SC(=N)N3N=C(c4ccccc4)CC3c3ccccc3)C2=O)cc1 (stereo not drawn) | . | 1 | 98* | . | 0.9
CCn1c(SCC(=O)NC(C)(C)C)nnc1-c1ccccn1 | 103 | 1.1 | -4 | 91 | 1
CCOC(=O)C1CCN(CC(O)COc2ccc(C(C)(C)C)cc2)CC1 (stereo not drawn) | 8 | 0.9 | 92* | 9 | 0.8
COCC1CCN(Cc2nc(-c3ccc(OC)cc3)no2)CC1 | . | 0.7 | -8 | . | 0.8
CC(=O)c1cc2c(cc1N/C(=N/S(=O)(=O)c1ccc(C)cc1)c1ccccc1)OCO2 | 91 | 1 | 59* | 92 | 1
O=C(c1ccco1)N1CCN(C(=O)C(Sc2ccccc2)c2ccccc2)CC1 (stereo not drawn) | 90 | 0.9 | 59* | 85 | 0.9
C/C(=N\NC(=O)c1cc(-c2ccncc2)nc2ccccc12)c1ccc(OC(F)F)cc1 | . | 1 | 89* | . | 1.1
O=C(COc1ccc(Br)cc1CNC1CCCC1)Nc1ccccc1 | . | 1 | 53* | . | 1.1
Cc1ccc(S(=O)(=O)Nc2ccc(NC(=O)c3cccnc3)cc2)cc1 | . | 1 | 5 | . | 0.9
CCCCC(=O)NC(c1cccc([N+](=O)[O-])c1)c1c(OC(C)=O)ccc2ccccc12 (stereo not drawn) | 61 | 0.9 | 89* | 56 | 0.9
CN(C)S(=O)(=O)c1cc(NC(=O)CN2CCNC(=O)C2)ccc1Cl | 103 | 1.1 | 60* | 99 | 0.9
CCC(C)c1ccc(NC(=S)NCc2cccs2)cc1 (stereo not drawn) | 87 | 0.9 | 67* | 83 | 0.9
Cc1nonc1C(=O)N/N=C/c1ccncc1 | . | 1.1 | -2 | . | 1.1
CCN1CCN(S(=O)(=O)Cc2ccccc2)CC1 | 109 | 1.1 | -5 | 93 | 1
COC(=O)c1ccccc1NC(=O)C1CCN(S(=O)(=O)c2cc(C)ccc2OC)CC1 | 81 | 0.9 | 76* | 83 | 0.9
O=S(=O)(NCC1OCCc2ccccc21)c1ccc(S(=O)(=O)N2CCOCC2)cc1 (stereo not drawn) | 98 | 1.1 | 19 | 98 | 1
CCCOc1ccc(NC(=O)OC2CCN(C)CC2)cc1 | 95 | 1.1 | -6 | 92 | 1.1
O=C(NC1CC2CCCC(C1)N2Cc1ccco1)NC12CC3CC(CC(C3)C1)C2 (stereo not drawn) | 57 | 1 | 89* | 59 | 1
CCN1CCN(C(=O)Nc2cc(Cl)ccc2OC)CC1 | . | 1 | -1 | . | 1
Cc1nn(-c2ccccc2)c(N2CCCC2)c1/C=N/NC(=S)Nc1cc(C(F)(F)F)ccc1Cl | 102 | 1 | 10 | 101 | 0.9
Cc1cccc(OCCCCCn2ccnc2)c1 | 87 | 1 | 100* | 88 | 0.9
Cc1ccc(S(=O)(=O)N(CC(=O)N2CCC(C)CC2)Cc2ccccc2F)cc1 | 86 | 1 | 82* | 80 | 0.9
CSc1ccccc1-c1nnc(-c2ccc(Cl)cc2Cl)o1 | 99 | 0.8 | -11 | 91 | 0.8
S=C(Nc1ccc(Cl)cc1)N1CCN(Cc2ccccc2)CC1 | . | . | -4 | . | .
SMILES | HCT116 bCat-KO | PMI act satM6P | L major viab | PTEN del growth | PMI act
Cc1cc(C(=O)N/N=C/c2ccc(Cl)c([N+](=O)[O-])c2)c(C)n1-c1ccc(F)cc1 | 3.1* | 1.2 | 20 | 2.5* | 1.3
CCOc1cccc(/C=N/NC(=S)Nc2ccccc2[N+](=O)[O-])c1O | . | 1.2 | 95* | . | 1.1
CC/C(=N/Nc1ccccc1C)c1cnnc(SC)n1 | 87 | 2.3* | 6 | 84 | 1.5
CC(C)(C)OC(=O)N1CCC(c2c(C(=O)O)cnn2-c2ccc(Cl)cc2)CC1 | 99 | 0.9 | -4 | 116 | 0.8
COc1cccc(/C=N/NC(=S)Nc2cccnc2)c1 | . | 1 | 0 | . | 1
CCOC(=O)CSc1nc(Nc2ccc3c(c2)OCO3)c2ccccc2n1 | 91 | 0.8 | 56* | 91 | 0.8
COC(=O)Cc1ccc(NC(=S)Nc2cccc(C)n2)cc1 | . | 0.8 | 1 | . | 0.8

Bioassay records (PubChem)
